# Experimental data as given in ChEMBL document CHEMBL1156920, “Structural analogues of schweinfurthin F: probing the steric, electronic, and hydrophobic properties of the D-ring substructure” (Bioorg Med Chem, 2010).
# Assays:
# Type in all cases: functional
# TK-10 = assay: Growth inhibition of human TK10 cells; conditions: for TGI: read-out: pTGI (converted)
# MDA-MB-231 = assay: Growth inhibition of human MDA-MB-231 cells; conditions: for TGI: read-out: pTGI (converted)
# COLO 205 = assay: Growth inhibition of human COLO205 cells; conditions: for TGI: read-out: pTGI (converted)
# SW-620 = assay: Growth inhibition of human SW620 cells
# NCI-H322M = assay: Growth inhibition of human NCI-H322M cells; conditions: for TGI: read-out: pTGI (converted)
# NCI-H460 = assay: Growth inhibition of human NCI-H460 cells; conditions: for TGI: read-out: pTGI (converted)
# HOP-62 = assay: Growth inhibition of human HOP62 cells; conditions: for TGI: read-out: pTGI (converted)
# SNB-19 = assay: Growth inhibition of human SNB19 cells
# BT-549 = assay: Growth inhibition of human BT549 cells; conditions: for CC50: read-out: pLC50 (the source's name) (converted); for TGI: read-out: pTGI (converted)
# DU-145 = assay: Growth inhibition of human DU145 cells; conditions: for TGI: read-out: pTGI (converted)
# A549 = assay: Selectivity index, ratio of EC50 for human A549 cells to EC50 for SF295 cells
# Procedure, shortened: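 SF-295 cells were kept in RPMI 1640 and A549 in F-12, each with 10% FBS, pen-strep, amphotericin B and L-glutamine, at 37 °C and 5% CO2. Cells at 60% confluency were dosed for 44 h, then given 0.06 mg/mL MTT for 4 h (SF-295 in phenol-red-free RPMI). Acid/Triton/isopropanol stop was added overnight at 37 °C, and OD read at 540/650 nm. EC50 ratio is A549 over SF-295.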
# K562 = assay: Growth inhibition of human K562 cells; conditions: for CC50: read-out: pLC50 (the source's name) (converted); for TGI: read-out: pTGI (converted)
# A498 = assay: Growth inhibition of human A498 cells; conditions: for TGI: read-out: pTGI (converted)
# HCT-15 = assay: Growth inhibition of human HCT15 cells; conditions: for TGI: read-out: pTGI (converted)
# 786-0 = assay: Growth inhibition of human 786-0 cells; conditions: for TGI: read-out: pTGI (converted)
# [1] = Growth inhibition of human Hs 578T cells
# [2] = Cytotoxicity against human NCI60 cells
# MCF7 = assay: Growth inhibition of human MCF7 cells; conditions: for CC50: read-out: pLC50 (the source's name) (converted); for TGI: read-out: pTGI (converted)
# SK-MEL-28 = assay: Growth inhibition of human SK-MEL-28 cells
# MDA-MB-435 = assay: Growth inhibition of human MDA-MB-435 cells; conditions: for TGI: read-out: pTGI (converted)
# M14 = assay: Growth inhibition of human M14 cells; conditions: for CC50: read-out: pLC50 (the source's name) (converted); for TGI: read-out: pTGI (converted)
# OVCAR-8 = assay: Growth inhibition of human OVCAR8 cells
# [3] = read-out: pLC50 (the source's name) (converted)
smiles,measurement,setting,value
COc1cc(/C=C/c2cc(O)c(CCC(C)C)c(O)c2)cc2c1O[C@]1(C)CC[C@@H](O)C(C)(C)[C@H]1C2,GI50,TK-10,6.31 µM
same,LC50,TK-10,74.1 µM
same,TGI,TK-10,25.1 µM
same,GI50,MDA-MB-231,1.74 µM
same,LC50,MDA-MB-231,39.8 µM
same,TGI,MDA-MB-231,11 µM
same,GI50,COLO 205,0.891 µM
same,LC50,COLO 205,> 100 µM
same,TGI,COLO 205,12.3 µM
same,GI50,SW-620,0.214 µM
same,CC50,SW-620; [3],14.8 µM
same,TGI,SW-620; read-out: pTGI (converted),2.34 µM
same,GI50,NCI-H322M,0.933 µM
same,TGI,NCI-H322M,28.8 µM
same,GI50,NCI-H460,0.0661 µM
same,LC50,NCI-H460,51.3 µM
same,TGI,NCI-H460,1.78 µM
same,GI50,HOP-62,0.0513 µM
same,LC50,HOP-62,13.8 µM
same,TGI,HOP-62,0.603 µM
same,GI50,SNB-19,0.372 µM
same,GI50,BT-549,0.363 µM
same,CC50,BT-549,> 100 µM
same,TGI,BT-549,28.8 µM
same,GI50,DU-145,0.24 µM
same,LC50,DU-145,37.2 µM
same,TGI,DU-145,14.1 µM
same,Ratio EC50,A549,10
same,GI50,K562,1.17 µM
same,CC50,K562,> 100 µM
same,TGI,K562,> 100 µM
same,GI50,A498,0.158 µM
same,LC50,A498,36.3 µM
same,TGI,A498,6.31 µM
same,GI50,HCT-15,0.182 µM
same,LC50,HCT-15,26.3 µM
same,TGI,HCT-15,2.88 µM
same,GI50,786-0,0.0102 µM
same,LC50,786-0,2.88 µM
same,TGI,786-0,0.0537 µM
same,GI50,[1],0.0309 µM
same,CC50,[1]; [3],> 100 µM
same,TGI,[1]; read-out: pTGI (converted),0.166 µM
same,GI50,[2],0.29 µM
same,GI50,MCF7,0.0427 µM
same,CC50,MCF7,> 100 µM
same,TGI,MCF7,2.4 µM
same,GI50,SK-MEL-28,0.123 µM
same,CC50,SK-MEL-28; [3],37.2 µM
same,TGI,SK-MEL-28; read-out: pTGI (converted),11.2 µM
same,GI50,MDA-MB-435,0.501 µM
same,LC50,MDA-MB-435,> 100 µM
same,TGI,MDA-MB-435,24 µM
same,GI50,M14,0.245 µM
same,CC50,M14,30.9 µM
same,TGI,M14,0.24 µM
COc1cc(CCc2cc(O)c(C/C=C(\C)CC/C=C(\C)CO)c(O)c2)cc2c1O[C@]1(C)CC[C@@H](O)C(C)(C)[C@H]1C2,GI50,TK-10,13.2 µM
same,LC50,TK-10,> 100 µM
same,TGI,TK-10,67.6 µM
same,GI50,MDA-MB-231,8.13 µM
same,LC50,MDA-MB-231,> 100 µM
same,TGI,MDA-MB-231,38 µM
same,GI50,COLO 205,10.7 µM
same,LC50,COLO 205,67.6 µM
same,TGI,COLO 205,26.9 µM
same,GI50,NCI-H322M,5.5 µM
same,CC50,NCI-H322M; [3],> 100 µM
same,TGI,NCI-H322M,42.7 µM
same,GI50,NCI-H460,3.31 µM
same,LC50,NCI-H460,38.9 µM
same,TGI,NCI-H460,10.7 µM
same,GI50,HOP-62,10 µM
same,LC50,HOP-62,53.7 µM
same,TGI,HOP-62,22.9 µM
same,GI50,SNB-19,4.17 µM
same,LC50,SNB-19,49 µM
same,TGI,SNB-19; read-out: pTGI (converted),18.2 µM
same,GI50,BT-549,3.16 µM
same,CC50,BT-549,75.9 µM
same,TGI,BT-549,21.9 µM
same,GI50,DU-145,6.46 µM
same,LC50,DU-145,> 100 µM
same,TGI,DU-145,28.2 µM
same,GI50,K562,3.09 µM
same,CC50,K562,64.6 µM
same,TGI,K562,12.9 µM
same,GI50,A498,7.59 µM
same,LC50,A498,> 100 µM
same,TGI,A498,61.7 µM
same,GI50,HCT-15,5.01 µM
same,LC50,HCT-15,> 100 µM
same,TGI,HCT-15,22.9 µM
same,GI50,OVCAR-8,8.32 µM
same,CC50,OVCAR-8; [3],> 100 µM
same,TGI,OVCAR-8; read-out: pTGI (converted),64.6 µM
same,GI50,786-0,2.4 µM
same,LC50,786-0,> 100 µM
same,TGI,786-0,> 100 µM
same,GI50,[2],4.9 µM
same,GI50,MCF7,2.95 µM
same,CC50,MCF7,53.7 µM
same,TGI,MCF7,12.9 µM
same,GI50,MDA-MB-435,6.31 µM
same,LC50,MDA-MB-435,> 100 µM
same,TGI,MDA-MB-435,32.4 µM
same,GI50,M14,6.03 µM
same,CC50,M14,83.2 µM
same,TGI,M14,23.4 µM
